PPC-1+TRAIL kill: PPC-1 cancer cell killing with TRAIL present | hit rate 0.41% among 220,000 | cell killing (% activity), % at 4 µM or 5 µM | PPC-1 cells + TRAIL, ATPLite viability luminescence;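 active = cell killing above 50% in the first pass at 4 µM, then a duplicate retest at 5 µM averaging 50% or more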
C8 TRAIL sens: sensitizes caspase-8 expressing cells to TRAIL | AID 624354 | hit rate 1% among 360,000 | inhibition (viability loss, TRAIL sensitization), % at 10 µM | NB7+C8 cells + TRAIL, ATPlite viability luminescence;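 active = compounds causing at least 50% loss of cell viability in the single-dose screen, relative to plate controls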
STAT1 inh: inhibitors of IFN-gamma induced STAT1 signaling; NIH 3T3 STAT1-luciferase reporter, luminescence; inhibition, % at 5.5 µM; hit rate 0.35% among 200,000; AID 920;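 active = inhibition above a set limit, the mean inhibition across all tested compounds plus 3 SD, cut at about 34% in these data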
STAT3 blocker: inhibitors of IL-6 induced STAT3 signaling; U3A cells, IL-6 STAT3-luciferase reporter, luminescence; host cell line lacks STAT1; inhibition, % at 5.5 µM; hit rate 0.89% among 190,000;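 active = inhibition above the mean inhibition across all screened compounds plus 3 SD, cut at about 44% in these data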
STAT3 activator: increases IL-6 driven STAT3 reporter signal; activation (% of control), % at 5.6 µM; hit rate 0.91% among 190,000; U3A cells, IL-6 STAT3-luciferase reporter, luminescence; 100% = signal with IL-6 EC80 alone; AID 871;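 active = activation above the screen-wide mean of compound activation plus 3 SD, cut at about 130% in these data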
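System – human U3A cells carrying STAT3-luciferase construct · Probe or stimulus – Interleukin-6, 33 ng/mL · Schedule – compound 1 h, then IL-6 6 h at 37 °C · Signal – luminescence from STAT3-driven luciferase reporter · Evaluation – percent of IL-6-only median luminescence · Benchmarks – IL-6-only high control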
Hits are given with their value; 0 = inactive; - = not tested or not shown. The list is not random: actives were taken first. Their share in the collection is about 1.8%.

SMILES	PPC-1+TRAIL kill	C8 TRAIL sens	STAT1 inh	STAT3 blocker	STAT3 activator
COc1ccc(C=C2CCc3ccccc3C2=O)cc1	-	87	-	-	-
O=C(CCl)Nc1ccc(-c2ccccc2)cc1	0	57	0	0	0
CCC(C)(O)c1cnc(CC(C)C)c(=O)n1O (stereo not given)	-	0	-	-	-
S=C(Nc1ccccc1)Nc1ccccn1	-	0	-	-	-
Cc1ccc2nc(SCC(=O)c3c(N)n(C4CC4)c(=O)[nH]c3=O)[nH]c2c1	-	0	-	-	-
C#CCNC(=O)C[C@@H]1C[C@@]2(C(=O)OCC)CCC=C2N(Cc2ccc3c(c2)OCO3)C1=O	-	0	-	-	-
Oc1ccc(-c2nccc(-c3cccs3)n2)cc1	0	0	0	0	140.2
CN(C)C(=O)N1CCN(c2nc(-c3ccccc3)cs2)CC1	-	58.3	-	-	-
CC1(C)N=C(N)N=C(N)N1c1ccc(Oc2ccc(Cl)cc2)c(Cl)c1	-	58	-	-	-
Cc1nc(-c2ccc(NC(=O)c3ccc(Br)o3)cc2)cs1	-	55	-	-	-
CC(=O)N1c2ccc(C)cc2C(c2ccccc2)CC1C (stereo not given)	-	0	-	-	-
Cc1cc(C)nc(NC(=O)/C=C/c2ccc3c(c2)OCO3)c1	56	64	0	0	0
CCCC1(c2ccccc2)NC(=O)N(C/C=C/Cl)C1=O (stereo not given)	-	0	-	-	-
COc1cc(NC(=O)[C@H](C)NC(=O)N2CCn3c2nc2ccccc23)cc(OC)c1	-	0	-	-	-
Cc1cc(-c2nc3cc(F)ccc3s2)ccc1N	-	73	-	-	-
Nc1c(N(CCC2=CCCCC2)C(=O)COc2ccc(F)cc2)c(=O)[nH]c(=O)n1Cc1ccccc1	-	73	-	-	-
Cc1csc(NC(=O)c2cc3ccccc3o2)n1	-	65	-	-	-
CCS(=O)(=O)Nc1ccc(C2=NN(C(=O)c3ccco3)C(c3cccc(F)c3)C2)cc1 (stereo not given)	0	0	63	0	0
Cc1cc(C(=O)Cn2nc(C(=O)O)c3ccccc3c2=O)c(C)n1-c1ccccc1	0	76	0	0	0
CN(C)c1ccc(-c2cc([C@H]3[C@@H]4C=CCC[C@@]4(C)C(=O)N3Cc3ccccc3)ccc2F)cc1	0	0	-	-	-
CC(C)[C@H](NC(=O)c1ccc(Cl)cc1)C(=O)Nc1cccc(S(=O)(=O)N2CCOCC2)c1	-	0	-	-	-
COc1cc(C2CC(c3cccs3)=NN2C(=O)CCl)ccc1OC(F)F (stereo not given)	-	95	-	-	-
COc1ccc(NC(=O)c2cc(-c3ccncc3)nc3ccc(Br)cc23)cc1OC	-	54	-	-	-
Cc1cc(N2CCN(C)CC2)nc2ccc(NC(=S)N3CCCCC3)cc12	0	0	0	0	0
COc1ccc(OCc2cc(C(=O)N(Cc3nccn3C)C(C)C)no2)c2ccccc12	-	0	-	-	-
SMILES	PPC-1+TRAIL kill	C8 TRAIL sens	STAT1 inh	STAT3 blocker	STAT3 activator
COc1ccc(NC(=O)Nc2ccc3[nH]ccc3c2)cc1	-	0	-	-	-
CCN1C(=O)C(NC(C)=O)c2cc(Br)ccc21 (stereo not given)	0	0	0	0	0
N#C/C(N=Nc1ccccc1O)=N\Nc1ccccc1O	-	54	-	-	-
NC1=C(Br)C(=O)c2ncccc2C1=O	-	95	-	-	-
O=C(CSc1nnc(-c2ccc(Br)cc2)o1)Nc1cccc(C(=O)O)c1	-	63	-	-	-
COc1ccc(-n2nnnc2SCC(=O)Nc2cccc(O)c2)cc1	-	0	-	-	-
COc1ccc(CCCC(=O)NCCc2ccccc2)c(C)c1	-	0	-	-	-
COc1ccc(Nc2nc(-c3cccs3)cs2)c(OC)c1	0	0	0	0	0
CC1CCc2nc(NC(=O)C3CC3)sc2C1 (stereo not given)	0	0	0	0	0
O=c1oc2ccccc2cc1-c1nc2c(s1)CCc1ccccc1-2	0	0	0	0	134
Cc1nn(-c2ccccc2)c(C)c1/C=N/NC(=O)c1cc(C23CC4CC(CC(C4)C2)C3)[nH]n1	0	64.0	0	0	0
COc1cc(Cl)ccc1OC1(C)CCN(Cc2cccn2-c2nccs2)C1 (stereo not given)	-	0	-	-	-
CC(/C=N/NC(=O)c1c(Br)cnn1C)=C\c1ccccc1	0	0	0	0	0
COc1ccc(-c2cc(C(=O)OCC(=O)Nc3ccc4c(c3)OCO4)c3ccccc3n2)cc1	0	56	0	0	0
COc1ccc(C(=O)OCC(=O)c2ccc3[nH]c(=O)[nH]c3c2)c(OC)c1OC	-	0	-	-	-
O=S1(=O)CC(N2CCN(CC3CC3)CC2)CN1Cc1ccccc1 (stereo not given)	-	0	-	-	-
CCN(Cc1ccccc1)S(=O)(=O)c1ccc(C(=O)N(CCCN(C)C)c2nc3cc(C)cc(C)c3s2)cc1	-	75	-	-	-
Nc1nc(N)c2cc(CNc3ccc(Cl)c(Cl)c3)ccc2n1	-	95.1	-	-	-
COc1ccc(-c2nnc(Nc3nc4c(OC)cccc4s3)o2)c(OC)c1	0	0	0	0	0
CC(=O)c1ccc(NC(=O)CSc2nc(N)c3cc4c(nc3n2)CCCC4)cc1	0	52	0	0	0
COc1cccc(/C=N/NC(=O)c2ccc([N+](=O)[O-])cc2Cl)c1O	0	55	0	0	0
O=C(/C=C/c1ccc2c(c1)OCO2)Nc1c(C(=O)O)[nH]c2ccccc12	0	52	0	0	0
CCc1cc2c(N3CCN(c4ccccc4)CC3)ncnc2s1	0	0	0	46	0
Nc1cccc(-c2cc3ccccc3oc2=O)c1	0	0	0	0	0
N#CC(C#N)=C1SC(=Nc2ccccc2)C(=Nc2ccccc2)N1c1ccccc1	-	92	-	-	-
SMILES	PPC-1+TRAIL kill	C8 TRAIL sens	STAT1 inh	STAT3 blocker	STAT3 activator
O=C(c1ccco1)N1CCN(C(=O)C2Cc3ccccc3CN2S(=O)(=O)c2ccc(F)cc2)CC1 (stereo not given)	0	0	0	0	0
CN(CC(=O)Nc1nc2ccccc2s1)S(=O)(=O)c1ccc(Br)cc1	0	0	0	0	134
CCCCn1c(Nc2ccccc2)nc2ccccc21	0	0	0	0	0
Cc1cccc(/C=N/NC(=O)c2ccc3c(c2)OCCO3)c1O	-	76	-	-	-
CCN1/C(=C/c2ccc3ccccc3[n+]2CCCS(=O)(=O)[O-])C=Cc2cc(C)ccc21	-	0	-	-	-
COc1cc2c(cc1OC)C(C1C(=O)CCCC1=O)N(C(=O)CCl)CC2 (stereo not given)	0	0	0	0	0
Cc1ccnc(NC(=O)c2ccc(C(=O)c3ccccc3)cc2)c1	-	69	-	-	-
CCN(CC)c1ccc(C(=C2C=CC(=[N+](CC)CC)C=C2)c2ccc(N(CC)CC)cc2)cc1	-	88	-	-	-
Cc1cc(Cl)n2ncc(-c3ccccc3)c2n1	0	91	-	-	-
Cn1c(COc2ccccc2)nnc1SCCSc1nnc(COc2ccccc2)n1C	0	0	0	0	0
COc1ccccc1NC(=O)c1ccc(COc2ccc3c(c2)CCC3)cc1	0	0	0	0	0
Cc1cc2nc(-c3ccc(NC(=O)C(C)C)cc3)oc2cc1C	0	0	0	0	0
CCOC(=O)c1ccc(NC(=O)c2nc(S(=O)(=O)Cc3ccccc3)ncc2Cl)cc1	-	78	-	-	-
N#Cc1ccccc1NC(=O)C1SC(=Nc2ccccc2)C(C(=O)Nc2ccc(Cl)cc2)=C1N (stereo not given)	0	0	55	54	0
COc1ccc(/C=N/NC(=S)Nc2ccccc2)cc1	0	0	0	0	0
O=C(COC(=O)c1ncc(Cl)c(Cl)c1Cl)Nc1ccccc1OC(F)F	0	0	0	0	134

Compound activity: PubChem BioAssay, several laboratories
